Assay results published in ChEMBL document CHEMBL3860059, “Design, Synthesis, and Biological Evaluation of First-in-Class Dual Acting Histone Deacetylases (HDACs) and Phosphodiesterase 5 (PDE5) Inhibitors for the Treatment of Alzheimer's Disease” (J Med Chem, 2016).

Assays:
Histone deacetylase 1 = Histone deacetylase 1 (Homo sapiens, UniProt Q13547); assay: Inhibition of full length recombinant human C-terminal His/Flag-tagged HDAC1 expressed in baculovirus infected Sf9 cells using fluorogenic HDAC substrate after 30 mins by fluorescence analysis
Summary of the method: (§1)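 Full-length human recombinant HDAC1 (0.4 μg/mL final), HDAC2 (1.5 μg/mL), HDAC3/NCOR2 (0.1 μg/mL) or HDAC6 (3.6 μg/mL) with 10 μM fluorogenic acetyl-lysine substrate and 0.1 mg/mL BSA, 1% DMSO, 30 min at 37 °C; lysine developer 20 min at room temperature; fluorescence ex 355/em 460 nm. Vehicle = positive control, no enzyme = negative; IC50 from curve fit.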

[1] = molecular target: cGMP-specific 3',5'-cyclic phosphodiesterase (Homo sapiens, UniProt O76074); assay: Inhibition of full length recombinant human N-terminal GST-tagged PDE5A1 expressed in baculovirus infected Sf9 cells using cGMP as substrate after 30 mins by HTRF assay
[2] = Dissociation constant, pKa of the compound; format: physicochemical
[3] = molecular target: T1, Protein deacetylase HDAC6 (Homo sapiens, UniProt Q9UBN7); assay: Inhibition of full length recombinant human N-terminal GST tagged HDAC6 expressed in baculovirus infected Sf9 cells using fluorogenic HDAC substrate after 30 mins by fluorescence analysis; summary of the method: as §1
T1 sequence (Q9UBN7 whole entry): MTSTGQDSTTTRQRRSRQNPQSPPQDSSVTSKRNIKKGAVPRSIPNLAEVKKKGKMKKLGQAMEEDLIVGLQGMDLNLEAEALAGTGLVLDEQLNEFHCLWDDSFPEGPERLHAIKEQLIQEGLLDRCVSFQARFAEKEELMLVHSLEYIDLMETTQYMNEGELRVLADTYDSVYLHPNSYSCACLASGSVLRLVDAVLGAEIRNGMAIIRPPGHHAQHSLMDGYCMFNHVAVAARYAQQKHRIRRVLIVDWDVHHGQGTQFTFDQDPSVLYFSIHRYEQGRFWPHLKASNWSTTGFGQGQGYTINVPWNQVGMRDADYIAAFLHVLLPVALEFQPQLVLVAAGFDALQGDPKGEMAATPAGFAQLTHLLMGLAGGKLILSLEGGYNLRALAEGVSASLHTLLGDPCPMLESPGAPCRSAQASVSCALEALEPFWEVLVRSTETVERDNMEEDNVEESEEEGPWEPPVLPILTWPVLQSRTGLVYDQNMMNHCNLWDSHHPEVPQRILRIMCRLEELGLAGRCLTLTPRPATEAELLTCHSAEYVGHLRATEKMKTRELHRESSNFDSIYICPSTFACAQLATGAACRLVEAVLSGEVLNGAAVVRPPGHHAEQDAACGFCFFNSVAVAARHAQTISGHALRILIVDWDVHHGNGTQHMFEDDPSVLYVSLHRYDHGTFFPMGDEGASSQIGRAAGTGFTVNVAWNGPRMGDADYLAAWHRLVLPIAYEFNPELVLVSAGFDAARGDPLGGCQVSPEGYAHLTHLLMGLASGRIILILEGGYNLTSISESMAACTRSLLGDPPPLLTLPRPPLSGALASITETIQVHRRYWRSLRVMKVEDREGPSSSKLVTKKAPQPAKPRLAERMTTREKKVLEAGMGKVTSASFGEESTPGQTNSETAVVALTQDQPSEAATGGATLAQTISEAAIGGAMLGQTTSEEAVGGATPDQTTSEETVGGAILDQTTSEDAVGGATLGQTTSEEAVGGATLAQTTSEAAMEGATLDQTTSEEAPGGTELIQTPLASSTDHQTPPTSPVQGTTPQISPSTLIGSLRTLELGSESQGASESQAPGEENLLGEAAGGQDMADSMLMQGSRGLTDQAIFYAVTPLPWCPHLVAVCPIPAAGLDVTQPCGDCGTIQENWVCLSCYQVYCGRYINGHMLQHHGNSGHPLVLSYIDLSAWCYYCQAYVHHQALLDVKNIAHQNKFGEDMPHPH

Histone deacetylase 2 = Histone deacetylase 2 (Homo sapiens, UniProt Q92769); assay: Inhibition of full length recombinant human C-terminal His-tagged HDAC2 expressed in baculovirus infected Sf9 cells using fluorogenic HDAC substrate after 30 mins by fluorescence analysis; summary of the method: as §1
[4] = Cytotoxicity against mouse primary glial cells assessed as reduction in cell viability after 72 hrs by luminescence based ATPlite assay; format: toxicity; conditions: read-out: LC50
Summary of the method: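 Primary neuron/glia cultures from embryonic mouse brain were grown 5 days at 37 °C (5% CO2) to allow neuron formation. Compounds were then added at final 0–100 μM in 1% DMSO for 72 h. Cellular ATP was read by luminescence after 10 min with reagent at room temperature.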

[5] = Passive membrane permeability of the compound at 50 uM after 18 hrs by PAMPA; format: ADME; conditions: read-out: Peff
Summary of the method: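 PAMPA: 50 μM donor solution in PBS/EtOH 70:30 over PVDF membrane precoated with PBL/dodecane (20 mg/mL); PBS/EtOH acceptor; 18 h at 20 °C without shaking; duplicates; donor and acceptor concentrations by UV absorbance corrected against vehicle.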

[6] = Cytotoxicity against human THLE2 cells assessed as reduction in cell viability after 72 hrs by ATP Vialight assay; format: toxicity, cell-based, THLE-2; conditions: read-out: LC50
Summary of the method: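 Immortalized human liver THLE-2 cells in BEGM with 0.7 μg/mL phosphoethanolamine, 0.5 ng/mL EGF, antibiotics and 10% FBS, seeded at 10,000 cells/well and left 24 h at 37 °C. Compounds were added at final 0–100 μM in 1% DMSO for 72 h. Cellular ATP was read by luminescence after 45 min lysis.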

[7] = Selectivity ratio of pLC50 for mouse primary glial cells to pLC50 for human THLE2 cells; format: ADME, cell-based; conditions: mouse primary glial cells versus THLE2 cells
[8] = Selectivity ratio of pIC50 for full length recombinant human C-terminal His/Flag-tagged HDAC1 expressed in baculovirus infected Sf9 cells to pIC50 for full length recombinant human N-terminal GST tagged HDAC6 expressed in baculovirus infected Sf9 cells
[9] = Lipophilicity, log D of the compound at pH 7.4; format: physicochemical; conditions: buffer
[10] = molecular target: Histone deacetylase 3/Nuclear receptor corepressor 2 (HDAC3/NCoR2) (Homo sapiens, UniProt O15379); assay: Inhibition of full length recombinant human C-terminal His-tagged HDAC3/N-terminal GST-tagged NCOR2 (395 to 489 residues) expressed in baculovirus infected Sf9 cells using fluorogenic HDAC substrate after 30 mins by fluorescence analysis
[11] = Selectivity ratio of pIC50 for full length recombinant human N-terminal GST tagged HDAC6 expressed in baculovirus infected Sf9 cells to pIC50 for full length recombinant human C-terminal His/Flag-tagged HDAC1 expressed in baculovirus infected Sf9 cells

Histone deacetylase 1, sequence (Q13547 whole entry): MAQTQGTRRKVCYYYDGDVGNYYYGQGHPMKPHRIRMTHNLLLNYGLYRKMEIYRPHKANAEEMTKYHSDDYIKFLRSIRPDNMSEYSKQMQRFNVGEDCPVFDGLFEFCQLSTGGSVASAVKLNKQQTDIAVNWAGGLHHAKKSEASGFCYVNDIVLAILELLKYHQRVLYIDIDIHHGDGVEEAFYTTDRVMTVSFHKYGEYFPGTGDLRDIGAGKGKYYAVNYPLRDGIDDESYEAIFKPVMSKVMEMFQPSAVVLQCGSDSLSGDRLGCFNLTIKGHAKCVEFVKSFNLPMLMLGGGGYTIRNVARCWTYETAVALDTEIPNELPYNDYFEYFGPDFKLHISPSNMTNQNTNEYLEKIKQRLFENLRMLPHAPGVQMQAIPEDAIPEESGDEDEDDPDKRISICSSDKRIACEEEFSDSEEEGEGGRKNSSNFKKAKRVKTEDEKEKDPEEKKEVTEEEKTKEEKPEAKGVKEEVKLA
Histone deacetylase 3/Nuclear receptor corepressor 2 (HDAC3/NCoR2), sequence (O15379 whole entry, the tested form may be a part): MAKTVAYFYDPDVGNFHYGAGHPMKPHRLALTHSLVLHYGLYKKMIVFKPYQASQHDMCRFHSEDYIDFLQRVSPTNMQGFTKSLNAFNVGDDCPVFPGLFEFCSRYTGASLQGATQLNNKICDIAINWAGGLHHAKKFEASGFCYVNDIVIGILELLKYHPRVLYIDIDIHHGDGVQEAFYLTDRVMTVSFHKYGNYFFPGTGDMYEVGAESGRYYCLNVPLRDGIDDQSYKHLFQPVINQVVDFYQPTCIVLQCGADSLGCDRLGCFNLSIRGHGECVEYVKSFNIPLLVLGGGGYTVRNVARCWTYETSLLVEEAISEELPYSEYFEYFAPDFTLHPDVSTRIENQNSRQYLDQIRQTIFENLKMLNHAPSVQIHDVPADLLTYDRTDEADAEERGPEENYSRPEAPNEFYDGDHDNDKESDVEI
Histone deacetylase 3/Nuclear receptor corepressor 2 (HDAC3/NCoR2), sequence (Q9Y618 whole entry, further chain, the tested form may be a part): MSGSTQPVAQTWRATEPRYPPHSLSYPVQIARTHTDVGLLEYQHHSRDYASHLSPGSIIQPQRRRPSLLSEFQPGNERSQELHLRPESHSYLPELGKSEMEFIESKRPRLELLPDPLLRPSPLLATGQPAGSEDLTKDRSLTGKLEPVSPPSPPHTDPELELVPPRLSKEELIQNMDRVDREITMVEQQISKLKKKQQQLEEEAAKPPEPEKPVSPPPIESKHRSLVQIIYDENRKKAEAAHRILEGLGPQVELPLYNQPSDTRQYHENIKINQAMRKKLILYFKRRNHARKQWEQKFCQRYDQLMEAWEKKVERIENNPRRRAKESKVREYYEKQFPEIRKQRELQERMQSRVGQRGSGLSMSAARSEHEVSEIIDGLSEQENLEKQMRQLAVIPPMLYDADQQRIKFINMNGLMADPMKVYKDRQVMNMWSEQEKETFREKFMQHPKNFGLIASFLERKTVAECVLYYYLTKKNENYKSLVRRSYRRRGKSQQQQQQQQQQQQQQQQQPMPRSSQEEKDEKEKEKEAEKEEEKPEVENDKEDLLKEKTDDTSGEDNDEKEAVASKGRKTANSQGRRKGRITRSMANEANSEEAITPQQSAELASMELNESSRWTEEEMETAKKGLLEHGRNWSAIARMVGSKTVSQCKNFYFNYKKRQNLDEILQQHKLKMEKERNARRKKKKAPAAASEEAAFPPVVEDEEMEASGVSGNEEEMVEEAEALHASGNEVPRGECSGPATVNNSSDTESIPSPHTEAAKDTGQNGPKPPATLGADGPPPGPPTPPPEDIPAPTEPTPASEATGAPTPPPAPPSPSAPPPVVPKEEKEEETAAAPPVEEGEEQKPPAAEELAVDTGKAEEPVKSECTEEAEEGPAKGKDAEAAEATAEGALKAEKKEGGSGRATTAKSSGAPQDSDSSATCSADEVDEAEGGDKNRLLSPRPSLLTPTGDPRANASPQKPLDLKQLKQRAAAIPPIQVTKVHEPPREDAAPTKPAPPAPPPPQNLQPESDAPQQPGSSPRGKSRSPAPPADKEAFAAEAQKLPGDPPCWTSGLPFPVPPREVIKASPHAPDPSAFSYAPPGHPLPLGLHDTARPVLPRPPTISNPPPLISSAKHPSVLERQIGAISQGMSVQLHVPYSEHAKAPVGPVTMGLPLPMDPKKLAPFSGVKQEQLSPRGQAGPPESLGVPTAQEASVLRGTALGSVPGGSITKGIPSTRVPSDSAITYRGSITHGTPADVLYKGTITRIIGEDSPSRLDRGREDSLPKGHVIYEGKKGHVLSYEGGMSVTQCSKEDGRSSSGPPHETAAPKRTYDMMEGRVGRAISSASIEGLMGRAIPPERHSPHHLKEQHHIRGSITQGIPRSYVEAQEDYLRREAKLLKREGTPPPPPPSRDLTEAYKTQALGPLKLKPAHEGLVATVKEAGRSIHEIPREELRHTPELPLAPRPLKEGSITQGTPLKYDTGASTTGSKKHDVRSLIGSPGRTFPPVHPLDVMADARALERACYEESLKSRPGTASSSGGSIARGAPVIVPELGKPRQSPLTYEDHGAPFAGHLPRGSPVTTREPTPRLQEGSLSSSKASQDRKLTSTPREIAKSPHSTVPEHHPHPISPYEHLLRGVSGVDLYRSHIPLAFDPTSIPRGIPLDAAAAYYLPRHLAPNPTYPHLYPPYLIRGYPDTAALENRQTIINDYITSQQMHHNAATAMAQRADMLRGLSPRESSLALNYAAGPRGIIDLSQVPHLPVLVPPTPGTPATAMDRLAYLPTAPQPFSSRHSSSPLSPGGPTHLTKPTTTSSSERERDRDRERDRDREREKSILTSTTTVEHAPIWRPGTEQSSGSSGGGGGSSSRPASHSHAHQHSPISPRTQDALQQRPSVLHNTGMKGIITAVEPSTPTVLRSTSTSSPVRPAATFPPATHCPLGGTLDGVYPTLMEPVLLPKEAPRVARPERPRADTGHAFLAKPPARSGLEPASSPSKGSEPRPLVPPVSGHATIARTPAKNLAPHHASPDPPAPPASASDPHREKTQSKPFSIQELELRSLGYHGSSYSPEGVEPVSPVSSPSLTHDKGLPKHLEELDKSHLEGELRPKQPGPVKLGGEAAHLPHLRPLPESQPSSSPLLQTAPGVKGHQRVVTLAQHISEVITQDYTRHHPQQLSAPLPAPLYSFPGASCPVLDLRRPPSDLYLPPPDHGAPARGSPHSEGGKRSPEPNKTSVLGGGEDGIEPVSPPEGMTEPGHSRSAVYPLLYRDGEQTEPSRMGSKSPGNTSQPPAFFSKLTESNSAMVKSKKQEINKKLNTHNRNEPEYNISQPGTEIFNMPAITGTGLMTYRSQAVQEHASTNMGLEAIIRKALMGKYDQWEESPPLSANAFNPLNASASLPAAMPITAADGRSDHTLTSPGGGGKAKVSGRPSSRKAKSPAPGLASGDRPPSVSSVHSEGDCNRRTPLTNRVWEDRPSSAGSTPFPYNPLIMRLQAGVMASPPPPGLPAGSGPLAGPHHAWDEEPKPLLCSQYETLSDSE
Histone deacetylase 2, sequence (Q92769 whole entry): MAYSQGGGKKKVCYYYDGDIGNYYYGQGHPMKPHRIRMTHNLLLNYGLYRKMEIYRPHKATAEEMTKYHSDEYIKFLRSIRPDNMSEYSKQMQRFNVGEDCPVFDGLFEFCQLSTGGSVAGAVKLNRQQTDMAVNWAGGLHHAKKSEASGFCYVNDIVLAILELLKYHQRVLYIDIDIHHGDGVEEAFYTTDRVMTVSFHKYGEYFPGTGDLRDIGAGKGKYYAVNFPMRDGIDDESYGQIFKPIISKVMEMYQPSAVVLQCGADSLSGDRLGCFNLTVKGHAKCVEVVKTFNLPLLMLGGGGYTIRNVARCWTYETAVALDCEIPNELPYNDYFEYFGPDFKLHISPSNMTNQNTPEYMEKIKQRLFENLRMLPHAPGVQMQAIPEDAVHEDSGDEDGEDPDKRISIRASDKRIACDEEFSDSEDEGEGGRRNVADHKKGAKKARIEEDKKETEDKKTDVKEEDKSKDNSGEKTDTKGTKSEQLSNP

| IC50 (Histone deacetylase 1) [nM] | IC50 [1] [nM] | pKa [2] | IC50 [3] [nM] | IC50 (Histone deacetylase 2) [nM] | Structure (SMILES) | CC50 at 72 h [4] [nM] | Papp at 18 h, 50 µM [5] [×10⁻⁶ cm/s] | CC50 at 72 h [6] [nM] | selectivity ratio [7] | Ratio pIC50 [8] | logD [9] | IC50 [10] [nM] | Ratio pIC50 [11] |
| --- | --- | --- | --- | --- | --- | --- | --- | --- | --- | --- | --- | --- | --- |
| 1880 | 57 | 8.29 | 395 | 6430 | CCCc1nn(C)c2c(=O)[nH]c(-c3cc(CC4CCN(c5ccc(C(=O)NO)cn5)CC4)ccc3OCC)nc12 |  |  |  |  |  |  |  |  |
|  |  |  |  |  | CN1CC(=O)N2[C@H](c3ccc4c(c3)OCO4)c3[nH]c4ccccc4c3C[C@@H]2C1=O | 110000 | 2.68 | 60300 |  |  |  |  |  |
| 554 | 17 |  | 130 | 1860 | CCCc1nn(C)c2c(=O)[nH]c(-c3cc(C4CC(C(=O)NO)C4)ccc3OCC)nc12 (stereo not drawn) |  | 1.37 |  | < 0.4 | > 0.6 |  |  |  |
|  |  |  |  |  | O=C(CCCCCCC(=O)Nc1ccccc1)NO [VORINOSTAT] | 4910 | 0.23 | 3590 |  |  | 2 |  |  |
| > 20000 | 121 | 8.73 | > 20000 | > 20000 | CCCc1nn(C)c2c(=O)[nH]c(-c3cc(CC4CCN(c5ccc(C(=O)NO)cc5)CC4)ccc3OCC)nc12 |  |  |  |  |  |  |  |  |
| 63 | 7 | 7.85 | 1250 | 335 | CCCc1nn(C)c2c(=O)[nH]c(-c3cc(CC4CCN(c5ncc(C(=O)NO)cn5)CC4)ccc3OCC)nc12 |  | 0.41 |  | < 0.4 |  |  | 51 | 1.4 |
| 1340 | 2 |  | 89 | 6970 | CCCc1nn(C)c2c(=O)[nH]c(-c3cc(S(=O)(=O)N4CCN(Cc5ccc(/C=C/C(=O)NO)cc5)CC4)ccc3OCC)nc12 |  |  |  |  | > 1 |  |  |  |

| Structure (SMILES) | IC50 (Histone deacetylase 1) [nM] | IC50 [1] [nM] | pKa [2] | IC50 [3] [nM] | IC50 (Histone deacetylase 2) [nM] | CC50 at 72 h [4] [nM] | Papp at 18 h, 50 µM [5] [×10⁻⁶ cm/s] | CC50 at 72 h [6] [nM] | selectivity ratio [7] | Ratio pIC50 [8] | logD [9] | IC50 [10] [nM] | Ratio pIC50 [11] |
| --- | --- | --- | --- | --- | --- | --- | --- | --- | --- | --- | --- | --- | --- |
| CCCc1nn(C)c2c(=O)[nH]c(-c3cc(S(=O)(=O)Nc4ccc(/C=C/C(=O)NO)cc4)ccc3OCC)nc12 | 356 | 1 |  | 84 | 1310 | 30300 | 0.23 | 27400 | < 0.4 |  |  |  |  |
| CCCc1nn(C)c2c(=O)[nH]c(-c3cc(N4CCC(CC(=O)NO)CC4)ccc3OCC)nc12 | 5860 | 65 |  | 1090 | > 20000 | > 100000 | 0.49 | 88700 | < 0.4 |  |  |  |  |
| CCCc1nn(C)c2c(=O)[nH]c(-c3cc(S(=O)(=O)NC4CCN(c5ncc(C(=O)NO)cn5)CC4)ccc3OCC)nc12 | 57 | 0.6 |  | 59 | 341 | 4950 | 0.1 | 11900 | < 0.4 |  |  | 54 |  |
| CCCc1nn(C)c2c(=O)[nH]c(-c3cc(S(=O)(=O)N4CCN(c5ncc(C(=O)NO)cn5)CC4)ccc3OCC)nc12 | 8 | 3 |  | 268 | 117 | 2150 | 0.72 | 1460 | < 0.4 |  |  | 36 | > 1 |
